Some results are limits rather than exact numbers.

The target of series [1] is T1, Monoamine oxidase (Mus musculus, UniProt Q8BW75+Q64133).
T1 sequence (Q8BW75 whole entry): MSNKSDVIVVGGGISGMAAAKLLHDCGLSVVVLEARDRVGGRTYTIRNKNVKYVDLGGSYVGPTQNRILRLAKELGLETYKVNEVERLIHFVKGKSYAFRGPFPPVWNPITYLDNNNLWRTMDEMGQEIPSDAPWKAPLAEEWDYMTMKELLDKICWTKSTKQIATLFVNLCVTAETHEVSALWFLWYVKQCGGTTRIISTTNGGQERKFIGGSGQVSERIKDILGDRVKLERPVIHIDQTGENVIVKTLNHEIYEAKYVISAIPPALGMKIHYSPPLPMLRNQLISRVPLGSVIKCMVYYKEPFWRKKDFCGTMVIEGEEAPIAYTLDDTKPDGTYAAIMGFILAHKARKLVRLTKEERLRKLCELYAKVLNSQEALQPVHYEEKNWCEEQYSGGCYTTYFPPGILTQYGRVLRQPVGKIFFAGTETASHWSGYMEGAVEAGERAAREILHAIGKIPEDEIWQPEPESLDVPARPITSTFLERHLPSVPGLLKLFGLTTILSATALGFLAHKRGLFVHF
T1 sequence (Q64133 whole entry): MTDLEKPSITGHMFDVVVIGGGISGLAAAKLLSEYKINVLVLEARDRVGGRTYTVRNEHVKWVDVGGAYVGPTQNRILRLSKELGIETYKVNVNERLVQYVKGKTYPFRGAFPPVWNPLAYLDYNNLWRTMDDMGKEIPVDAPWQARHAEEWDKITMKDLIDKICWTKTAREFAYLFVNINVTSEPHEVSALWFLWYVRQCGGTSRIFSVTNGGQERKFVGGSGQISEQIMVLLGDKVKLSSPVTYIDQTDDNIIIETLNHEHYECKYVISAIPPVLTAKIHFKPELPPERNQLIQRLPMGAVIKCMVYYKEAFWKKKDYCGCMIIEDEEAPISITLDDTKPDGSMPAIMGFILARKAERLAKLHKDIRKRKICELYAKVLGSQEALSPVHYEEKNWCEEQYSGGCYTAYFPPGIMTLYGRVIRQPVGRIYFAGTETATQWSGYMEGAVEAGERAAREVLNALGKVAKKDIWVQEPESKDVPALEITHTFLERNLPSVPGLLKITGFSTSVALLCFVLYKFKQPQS
Kind of series: Inhibitory activity of Monoamine oxidase at mouse forebrain homogenate by displacing [14C]PEA. Format: tissue-based. An outline of the steps:
(§1)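 Male NMRI mice (18–22 g) dosed ip (0.2 mL/20 g) and killed 1 h later, five per dose. Forebrain was homogenized in 10 vol ice-cold 0.1 M sodium phosphate, pH 7.4, and incubated 10 min at 37 °C with 10 μM [14C]PEA plus 10 μM [3H]5-HT. Acid metabolites were extracted into ethyl acetate and 3H/14C counted in separate channels.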

The target in series [2] is T1, Monoamine oxidase. Kind of series: Inhibitory activity of Monoamine oxidase at mouse forebrain homogenate by displacing [14C]5-HT. Type of series: tissue-based. An outline of the steps: as §1
Series [3] concerns the target T2, Monoamine oxidase (Rattus norvegicus, UniProt P19643+P21396).
T2 sequence (P19643 whole entry): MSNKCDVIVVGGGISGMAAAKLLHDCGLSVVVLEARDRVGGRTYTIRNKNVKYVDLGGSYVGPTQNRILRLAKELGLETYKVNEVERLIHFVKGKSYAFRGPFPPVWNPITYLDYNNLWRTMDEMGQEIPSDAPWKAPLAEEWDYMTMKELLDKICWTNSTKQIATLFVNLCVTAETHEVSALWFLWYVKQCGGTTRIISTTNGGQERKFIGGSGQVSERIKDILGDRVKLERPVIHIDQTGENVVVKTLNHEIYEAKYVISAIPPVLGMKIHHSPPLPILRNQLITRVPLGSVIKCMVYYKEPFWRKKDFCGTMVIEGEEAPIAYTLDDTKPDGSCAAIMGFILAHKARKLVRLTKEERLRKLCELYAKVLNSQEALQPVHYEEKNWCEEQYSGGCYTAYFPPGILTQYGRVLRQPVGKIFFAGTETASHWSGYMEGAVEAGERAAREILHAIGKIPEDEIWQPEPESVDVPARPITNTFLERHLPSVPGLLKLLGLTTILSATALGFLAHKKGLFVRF
T2 sequence (P21396 whole entry): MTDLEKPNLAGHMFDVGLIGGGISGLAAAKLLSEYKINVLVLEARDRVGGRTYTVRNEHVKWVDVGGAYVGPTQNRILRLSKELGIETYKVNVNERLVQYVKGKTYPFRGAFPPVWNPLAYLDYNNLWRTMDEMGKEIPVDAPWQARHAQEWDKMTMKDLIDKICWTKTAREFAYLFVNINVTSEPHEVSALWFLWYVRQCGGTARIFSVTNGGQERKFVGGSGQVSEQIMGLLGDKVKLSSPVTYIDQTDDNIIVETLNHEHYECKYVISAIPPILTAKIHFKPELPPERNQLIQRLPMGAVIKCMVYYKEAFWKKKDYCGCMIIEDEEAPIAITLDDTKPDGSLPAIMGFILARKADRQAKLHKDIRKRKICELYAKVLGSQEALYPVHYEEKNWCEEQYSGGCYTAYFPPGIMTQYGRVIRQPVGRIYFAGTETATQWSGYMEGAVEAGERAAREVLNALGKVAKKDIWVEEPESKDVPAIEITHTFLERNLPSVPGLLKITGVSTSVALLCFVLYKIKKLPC
Kind of series: In vitro inhibition of Monoamine oxidase at rat hyphalamic mitochondrial PEA by displacing 2.5 uM of [14C]PEA. Format: protein assay.

For series [4], the system named is Mus musculus. Nature of the series: Lowest dose potentiating the awakening effect of phenethylamine (10 mg/kg, subcutaneous) in mice pretreated with reserpine. Type of series: functional. An outline of the steps:
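Mice were pretreated with reserpine 5 mg/kg sc 18 h beforehand. Test compound was given ip 1 h before PEA hydrochloride 10 mg/kg sc.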

In series [5] the target is T2, Monoamine oxidase. Nature of the series: In vitro inhibition of Monoamine oxidase at rat hyphalamic mitochondrial 5-HT by displacing 2.5 uM of [14C]5-HT. Format: protein assay.
Series [6] has as its target T1, Monoamine oxidase. Nature of the series: Inhibitory activity of Monoamine oxidase at mouse forebrain homogenate by displacing [14C]PEA (phenethylamine). Type of series: tissue-based. An outline of the steps: as §1
Series [7] deals with T1, Monoamine oxidase. Kind of series: Inhibitory activity of Monoamine oxidase at mouse forebrain homogenate by displacing [14C]5-HT (serotonin). Type of series: tissue-based. The settings on record: in the assay text read “[3H]5-HT” for “[14C]5-HT”. In a few lines: as §1
Series [8] relates to Mus musculus. Kind of series: Lowest dose potentiating the awakening effect of phenethylamine (10 mg/kg, subcutaneous) in mice pretreated with reserpine.
Series [9] has as its system Mus musculus. Kind of series: Compound was injected ip 1 hr prior to 90 mg/kg iv of […] evaluation of head twitches in mice. Type of series: functional. In a few lines:
(§2)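 Test compound given ip 1 h before iv dl-5-HTP, 90 mg/kg, in mice. The 5-HTP syndrome was scored per Ross et al. for head twitches, tremor and abduction. Values are ED50 in μmol/kg ip.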

Series [10] relates to Mus musculus. Kind of series: Compound was injected ip 1 hr prior to 90 mg/kg iv of […] evaluation of tremor in mice. Type of series: functional. An outline of the steps: as §2
The test system of series [11] is Mus musculus. Kind of series: Compound was injected ip 1 hr prior to 90 mg/kg iv of […] evaluation of abduction in mice. Type of series: functional. In a few lines:
as §2

As to `C=C=CCNCc1ccccc1`, the figures for the ED50 in series [1] and in series [2] were 6 µM/kg and over 51 µM/kg, respectively. Moreover, the values for the IC50 in series [3] and in [5] were 0.15 µM and 1.8 µM, respectively. In [4], the Potentiation was determined as 26 µM/kg.
Take `C#CCN(C)[C@H](C)Cc1ccccc1` [SELEGILINE]: the results for the ED50 in series [1] and in [2] were 2 µM/kg and over 89 µM/kg, respectively. The Potentiation in [4] was 5 µM/kg.
Take `C=C=C(CN)Cc1ccccc1`: the figures for the ED50 in series [1] and in [2] were 12 µM/kg and over 26 µM/kg, respectively. Besides, the IC50 (commonly the point on the concentration scale where inhibition reaches its midpoint) in series [3] was 0.14 µM; in [5], 20 µM. In series [4], the Potentiation was 51 µM/kg.
For `C=C=C(Cc1ccccc1)CN(C)C`, in that order: 54 µM/kg, over 72 µM/kg, over 100 µM, 25 µM and over 72 µM/kg.
For `C=C=C(CNC)Cc1ccccc1`, in that order: 11 µM/kg, over 38 µM/kg, 0.44 µM, 6.2 µM and 76 µM/kg.
For `C=C=C(CN)Cc1ccc(C)cc1`, in that order: 23 µM/kg, over 38 µM/kg, 0.36 µM, 1.1 µM and over 38 µM/kg.
Regarding `C=C=C(CN)c1ccccc1`, the ED50 in series [1] was 8 µM/kg; in [2] it was over 39 µM/kg. The figures for the IC50 in series [3] and in [5] were 0.24 µM and 7.2 µM, respectively. Further, the Potentiation in [4] was over 79 µM/kg.
As to `C=C=CC(C)N(C)Cc1ccccc1` (centres undefined), the results for the IC50 in [3] and in series [5] were over 100 µM and 43 µM, respectively.
With `C=C=C(CN)Cc1ccc(OC)cc1`, the ED50 in series [1] came to 16 µM/kg; in [2], 39 µM/kg. Moreover, the figures for the half-inhibitory concentration (IC50) in series [3] and in [5] were 0.58 µM and 0.7 µM, respectively. For the same compound, in series [4], the Potentiation is 36 µM/kg.
For `CC=C=CCN(C)Cc1ccccc1.O=C(O)C(=O)O` (stereo in doubt; (R)(-)2), the ED50 in series [1] is 20 µM/kg; in [2] it was over 36 µM/kg. In addition, the results for the IC50 in [3] and in series [5] were 2.3 µM and 17 µM, respectively. Besides, in series [4], the Potentiation came out at 72 µM/kg.
With `C=C=CCN(C)Cc1ccccc1`, the ED50 in [1] was 17 µM/kg; in series [2], over 48 µM/kg. Further, the figures for the IC50 in series [3] and in [5] were 0.17 µM and 8.2 µM, respectively.
Take `C=C=CCN(C)C1CCc2ccccc21` (centres undefined): the values for the ED50 in [1] and in [2] were 1.7 µM/kg and 35 µM/kg, respectively. Also, the IC50 in series [3] came to 0.36 µM; in series [5], 1.8 µM. Also, the Potentiation in series [4] was determined as 9 µM/kg.
With `C#CCN(C)CCCOc1ccc(Cl)cc1Cl` [CLORGILINE], the ED50 in series [6] is over 65 µM/kg; in [7], 2.6 µM/kg. Moreover, the Potentiation in [8] was over 65 µM/kg.
Regarding `CC=C=CCN(C)Cc1ccccc1`, the ED50 in series [1] is 36 µM/kg; in [2], over 72 µM/kg. The half-inhibitory concentration (IC50) was 15 µM in series [3] and 29 µM in series [5].
On to `C=C=CCN(C)C(C)Cc1ccccc1` (centres undefined), for which the ED50 was 52 µM/kg in [1] and over 69 µM/kg in [2]. For the same compound, the IC50 in [3] is 4.7 µM; in series [5], 0.8 µM. Besides, the Potentiation in series [4] was determined as 34 µM/kg.
As to `C=C=CCN(C)CCCOc1ccc(Cl)cc1Cl`, the ED50 in [1] amounted to 33 µM/kg; in [9] it was 1.7 µmol/kg; in [2] it was 6 µM/kg; in [10], 5.1 µmol/kg; in series [11] it was 5.4 µmol/kg. Further, the IC50 in [3] was found to be 4.6 µM; in [5] it was 0.004 µM. The Potentiation in series [4] is 60 µM/kg.
As to `C=C=CCN1CCc2ccccc2C1`, the ED50 in [1] and in [2] was over 90 µM/kg each time. In addition, the IC50 in [3] was 4.3 µM; in series [5], 7 µM. Besides, the Potentiation in series [4] is over 90 µM/kg.
As for `CC=C=CCN(C)Cc1ccccc1.O=C(O)C(=O)O` (stereo in doubt; (S)(+)2), the ED50 in series [1] was 54 µM/kg; in series [2] it was over 72 µM/kg. For the same compound, the 50% inhibitory concentration (IC50) was determined as 50 µM in series [3] and 51 µM in [5]. The Potentiation in series [4] was over 72 µM/kg.
For `C=C=C(CN)Cc1ccc(Cl)cc1` the same measures were 7 µM/kg, 18 µM/kg, 0.04 µM, 0.26 µM and 35 µM/kg.
